{"source": "ChEMBL document CHEMBL3779798", "about": "“Novel seleno- and thio-urea derivatives with potent in vitro activities against several cancer cell lines” (Eur J Med Chem, 2016)", "key": {"HCT-116 [1]": {"tested_on": "HCT-116", "test": "Induction of apoptosis in human HCT116 cells assessed as viable cells at 1 uM after 24 hrs by caspase3/7 reagent based flow cytometry (reference value: 88.4%)", "assay_type": "functional", "conditions": "HCT-116, 24 h, read-out: Activity"}, "[2]": {"test": "Anticancer activity against human 1205 Lu cells assessed as inhibition of cell growth after 72 hrs by MTT assay", "assay_type": "functional, cell-based", "how_it_was_run": "(§1)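 MTT assay at 3,000 cells/well. Cells treated with DMSO or seven concentrations from 0.5 to 50 µM for 24, 48 or 72 h. MTT added 3 h before the end point; formazan dissolved in DMSO and read at 570 and 630 nm. IC50 is the concentration giving 50% growth inhibition. Media: PANC-1, BxPC3 and 1205Lu in DMEM; DU145 and A549 in RPMI 1640; HT29, HCT116 and RKO in McCoy's 5A, all with 10% FBS and pen/strep, at 37 °C and 5% CO2.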"}, "HCT-116 [3]": {"tested_on": "HCT-116", "test": "Decrease in whole PARP level in human HCT116 cells at 0.5 to 5 uM after 24 hrs by western blot analysis", "assay_type": "functional, cell-based", "how_it_was_run": "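HCT116 cells (6 × 10^5/well) treated for 24 h. Whole-cell lysates made in RIPA buffer with phosphatase and protease inhibitors and PMSF, cleared at 15,000 g, resolved by SDS-PAGE and transferred to PVDF. Blots probed overnight in the cold with primary antibodies, then peroxidase-linked secondaries, and detected by ECL; β-actin antibody used.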"}, "HCT-116 [4]": {"tested_on": "HCT-116", "test": "Induction of apoptosis in human HCT116 cells assessed as early apoptotic cells after 24 hrs by annexin-V staining based flow cytometry analysis", "assay_type": "functional, cell-based"}, "[5]": {"test": "Anticancer activity against human DU145 cells assessed as inhibition of cell growth after 24 hrs by MTT assay", "assay_type": "functional, cell-based", "conditions": "DU-145, 24 h", "how_it_was_run": "as §1"}, "HCT-116 [6]": {"tested_on": "HCT-116", "test": "Induction of apoptosis in human HCT116 cells assessed as necrotic cells at 2.5 uM after 24 hrs by annexin-V staining based flow cytometry analysis (reference value: 0.72%)", "assay_type": "functional"}, "[7]": {"test": "Anticancer activity against human HCT116 cells assessed as inhibition of cell growth after 24 hrs by MTT assay", "assay_type": "functional, cell-based", "conditions": "HCT-116, 24 h", "how_it_was_run": "as §1"}, "[8]": {"test": "Induction of cell death in human HCT116 cells at 5 uM after 24 hrs by calcein-AM and ethidium homodimer-1 staining based flow cytometry analysis (reference value: 1.1%)", "assay_type": "functional, HCT-116"}, "[9]": {"test": "Anticancer activity against human HCT116 cells assessed as inhibition of cell growth after 48 hrs by MTT assay", "assay_type": "functional, cell-based", "conditions": "HCT-116, 48 h", "how_it_was_run": "as §1"}, "HCT-116 [10]": {"tested_on": "HCT-116", "test": "Induction of apoptosis in human HCT116 cells assessed as necrotic cells at 1 uM after 24 hrs by annexin-V staining based flow cytometry analysis (reference value: 0.72%)", "assay_type": "functional"}, "HCT-116 [11]": {"tested_on": "HCT-116", "test": "Decrease in number of viable cells in human HCT116 cells at 1 uM after 24 hrs by calcein-AM and ethidium homodimer-1 staining based flow cytometry analysis (reference value: 94.9%)", "assay_type": "functional"}, "HCT-116 [12]": {"tested_on": "HCT-116", "test": "Induction of apoptosis in human HCT116 cells assessed as viable cells at 2.5 uM after 24 hrs by caspase3/7 reagent based flow cytometry (reference value: 88.4%)", "assay_type": "functional", "conditions": "HCT-116, 24 h, read-out: Activity"}, "HT-29 [13]": {"tested_on": "HT-29", "test": "Anticancer activity against human HT-29 cells assessed as inhibition of cell growth after 24 hrs by MTT assay", "assay_type": "functional, cell-based", "conditions": "HT-29, 24 h", "how_it_was_run": "as §1"}, "HT-29 [14]": {"tested_on": "HT-29", "test": "Potency index, ratio IC50 of 5-FU to IC50 of compound for anticancer activity against human HT-29 cells", "assay_type": "functional", "how_it_was_run": "(§2)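 Colon lines (McCoy's 5A, 10% FBS, penicillin/streptomycin, 37 °C, 5% CO2) seeded at 3,000 cells/well and exposed 24, 48 or 72 h to DMSO or seven concentrations across 0.5–50 µM. MTT added 3 h before end; formazan dissolved in DMSO, absorbance read at 570 and 630 nm. IC50 (50% growth inhibition) from curve fitting; index is the 5-FU IC50 divided by the compound IC50.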"}, "HCT-116 [15]": {"tested_on": "HCT-116", "test": "Induction of apoptosis in human HCT116 cells assessed as viable cells at 1 uM after 24 hrs by annexin-V staining based flow cytometry analysis (reference value: 90.38%)", "assay_type": "functional", "conditions": "HCT-116, 24 h, read-out: Activity"}, "[16]": {"test": "Anticancer activity against human DU145 cells assessed as inhibition of cell growth after 48 hrs by MTT assay", "assay_type": "functional, cell-based", "conditions": "DU-145, 48 h", "how_it_was_run": "as §1"}, "A549": {"tested_on": "A549", "test": "Anticancer activity against human A549 cells assessed as inhibition of cell growth after 48 hrs by MTT assay", "assay_type": "functional, cell-based", "conditions": "A549, 48 h", "how_it_was_run": "as §1"}, "[17]": {"test": "Anticancer activity against human PANC1 cells assessed as inhibition of cell growth after 48 hrs by MTT assay", "assay_type": "functional, cell-based", "conditions": "PANC-1, 48 h", "how_it_was_run": "as §1"}, "HCT-116 [18]": {"tested_on": "HCT-116", "test": "Induction of apoptosis in human HCT116 cells assessed as early apoptotic cells at 5 uM after 24 hrs by caspase3/7 reagent based flow cytometry (reference value: 5.18%)", "assay_type": "functional"}, "HCT-116 [19]": {"tested_on": "HCT-116", "test": "Induction of apoptosis in human HCT116 cells assessed as early apoptotic cells at 1 uM after 24 hrs by annexin-V staining based flow cytometry analysis (reference value: 7.84%)", "assay_type": "functional"}, "[20]": {"test": "Induction of cell death in human HCT116 cells at 2.5 uM after 24 hrs by calcein-AM and ethidium homodimer-1 staining based flow cytometry analysis (reference value: 1.1%)", "assay_type": "functional, HCT-116"}, "RKO": {"tested_on": "RKO", "test": "Anticancer activity against human RKO cells assessed as inhibition of cell growth after 72 hrs by MTT assay", "assay_type": "functional, cell-based", "how_it_was_run": "as §1"}, "HCT-116 [21]": {"tested_on": "HCT-116", "test": "Induction of apoptosis in human HCT116 cells assessed as late apoptotic cells at 1 uM after 24 hrs by annexin-V staining based flow cytometry analysis (reference value: 1.06%)", "assay_type": "functional"}, "[22]": {"test": "Anticancer activity against human 1205 Lu cells assessed as inhibition of cell growth after 48 hrs by MTT assay", "assay_type": "functional, cell-based", "how_it_was_run": "as §1"}, "HCT-116 [23]": {"tested_on": "HCT-116", "test": "Induction of apoptosis in human HCT116 cells assessed as necrotic cells at 5 uM after 24 hrs by caspase3/7 reagent based flow cytometry (reference value: 4.14%)", "assay_type": "functional"}, "HT-29 [24]": {"tested_on": "HT-29", "test": "Anticancer activity against human HT-29 cells assessed as inhibition of cell growth after 48 hrs by MTT assay", "assay_type": "functional, cell-based", "conditions": "HT-29, 48 h", "how_it_was_run": "as §1"}, "HCT-116 [25]": {"tested_on": "HCT-116", "test": "Induction of apoptosis in human HCT116 cells assessed as viable cells at 5 uM after 24 hrs by caspase3/7 reagent based flow cytometry (reference value: 88.4%)", "assay_type": "functional", "conditions": "HCT-116, 24 h, read-out: Activity"}, "[26]": {"test": "Induction of cell death in human HCT116 cells at 1 uM after 24 hrs by calcein-AM and ethidium homodimer-1 staining based flow cytometry analysis (reference value: 1.1%)", "assay_type": "functional, HCT-116"}, "HCT-116 [27]": {"tested_on": "HCT-116", "test": "Induction of apoptosis in human HCT116 cells assessed as early apoptotic cells at 2.5 uM after 24 hrs by annexin-V staining based flow cytometry analysis (reference value: 7.84%)", "assay_type": "functional"}, "[28]": {"test": "Anticancer activity against human BxPC3 cells assessed as inhibition of cell growth after 72 hrs by MTT assay", "assay_type": "functional, cell-based", "conditions": "BXPC-3, 72 h", "how_it_was_run": "as §1"}, "HCT-116 [29]": {"tested_on": "HCT-116", "test": "Potency index, ratio IC50 of 5-FU to IC50 of compound for anticancer activity against human HCT116 cells", "assay_type": "functional", "how_it_was_run": "as §2"}, "HCT-116 [30]": {"tested_on": "HCT-116", "test": "Induction of apoptosis in human HCT116 cells assessed as viable cells at 5 uM after 24 hrs by annexin-V staining based flow cytometry analysis (reference value: 90.38%)", "assay_type": "functional", "conditions": "HCT-116, 24 h, read-out: Activity"}, "HCT-116 [31]": {"tested_on": "HCT-116", "test": "Induction of apoptosis in human HCT116 cells assessed as late apoptotic cells at 5 uM after 24 hrs by caspase3/7 reagent based flow cytometry (reference value: 2.28%)", "assay_type": "functional"}}, "note": "Activity calls are given as the source filed them. The rule behind the calls is not given here."}
{"smiles": "Br.Br.N=C(N)[Se]Cc1nc2ccccc2nc1C[Se]C(=N)N", "values": [{"measurement": "viability at 1 µM", "setting": "HCT-116 [1]", "result": 87, "unit": "%"}, {"measurement": "IC50", "setting": "[2]", "result": 2.2, "unit": "µM"}, {"measurement": "Activity", "setting": "HCT-116 [3]", "result": "Active"}, {"measurement": "Activity", "setting": "HCT-116 [4]", "result": "Dose-dependent effect"}, {"measurement": "IC50", "setting": "[5]", "result": 2.3, "unit": "µM"}, {"measurement": "Activity", "setting": "HCT-116 [6]", "result": 0.58, "unit": "%"}, {"measurement": "IC50", "setting": "[7]", "result": 2.9, "unit": "µM"}, {"measurement": "Activity", "setting": "[8]", "result": 19.3, "unit": "%"}, {"measurement": "IC50", "setting": "[9]", "result": 0.7, "unit": "µM"}, {"measurement": "Activity", "setting": "HCT-116 [10]", "result": 0.2, "unit": "%"}, {"measurement": "Activity", "setting": "HCT-116 [11]", "result": 96.9, "unit": "%"}, {"measurement": "viability at 2.5 µM", "setting": "HCT-116 [12]", "result": 85, "unit": "%"}, {"measurement": "IC50", "setting": "HT-29 [13]", "result": 5, "unit": "µM"}, {"measurement": "Ratio IC50", "setting": "HT-29 [14]", "result": ">50"}, {"measurement": "viability at 1 µM", "setting": "HCT-116 [15]", "result": 78.1, "unit": "%"}, {"measurement": "IC50", "setting": "[16]", "result": 2.8, "unit": "µM"}, {"measurement": "IC50", "setting": "A549", "result": 2, "unit": "µM"}, {"measurement": "IC50", "setting": "[17]", "result": 2.9, "unit": "µM"}, {"measurement": "Activity", "setting": "HCT-116 [18]", "result": 27.66, "unit": "%"}, {"measurement": "Activity", "setting": "HCT-116 [19]", "result": 19.44, "unit": "%"}, {"measurement": "Activity", "setting": "[20]", "result": 5.1, "unit": "%"}, {"measurement": "IC50", "setting": "RKO", "result": 2.5, "unit": "µM"}, {"measurement": "Activity", "setting": "HCT-116 [21]", "result": 2.28, "unit": "%"}, {"measurement": "IC50", "setting": "[22]", "result": 2.8, "unit": "µM"}, {"measurement": "Activity", "setting": "HCT-116 [23]", "result": 5.96, "unit": "%"}, {"measurement": "IC50", "setting": "HT-29 [24]", "result": 4.1, "unit": "µM"}, {"measurement": "viability at 5 µM", "setting": "HCT-116 [25]", "result": 16.1, "unit": "%"}, {"measurement": "Activity", "setting": "[26]", "result": 0.7, "unit": "%"}, {"measurement": "Activity", "setting": "HCT-116 [27]", "result": 21.6, "unit": "%"}, {"measurement": "IC50", "setting": "[28]", "result": 2.2, "unit": "µM"}, {"measurement": "Ratio IC50", "setting": "HCT-116 [29]", "result": ">50"}, {"measurement": "viability at 5 µM", "setting": "HCT-116 [30]", "result": 24.6, "unit": "%"}, {"measurement": "Activity", "setting": "HCT-116 [31]", "result": 50.26, "unit": "%"}]}
